Shown are actives, neighbours in structure and some others; about 4% of the full set was active somewhere.
Arrestin-AP2 inh = blocks beta-arrestin peptide binding to AP2 adaptin. FITC-arrestin peptide / GST-AP2 beads, flow cytometry; AP2 beta2 appendage carries R879A mutation. inhibition, % at 10 µM. hit rate 0.31% among 340,000. AID 504490;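 active means inhibition above a set limit, near 3 SD of compounds lacking own fluorescence, cut at about 54% in these data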
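system = GST-tagged AP2 beta2-adaptin appendage (R879A) on 4 µm glutathione beads | reagent = FITC-labelled arrestin peptide probe, 50 nM final | schedule = compound with beads 12 min RT, then probe 1 h RT | signal = HyperCyt-sampled flow cytometry, FL1 channel, ex 488/em 535 nm | read-out = percent response from loss of bead-bound FITC fluorescence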
NR3A LBD binder = modulators (binders) of human NR3A ligand-binding domain. NR3A LBD differential scanning fluorimetry, Tm shift; 0% = protein alone, 100% = glycine-bound protein. Tm shift relative to glycine control, % at 25 µM. hit rate 2.5% among 340,000;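 active means melting temperature shift of at least 10% of the positive control shift, at one fixed dose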
FAS TE block = blocks the thioesterase domain of human fatty acid synthase; hit rate 0.67% among 360,000; inhibition, % at 15 µM; AID 602261; P49327; recombinant FAS-TE, OMFH fluorogenic substrate, fluorescence endpoint;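 active means compounds whose normalised, plate-corrected inhibition of enzyme fluorescence in the single-dose primary screen is 50% or more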
H9c2 protect = modulators protecting cardiomyocytes from myocardial damage; H9c2 cardiomyocytes, H2O2 injury protection, ATPLite, 2 h; protection from H2O2 cell death, % at 20 µM; hit rate 0.63% among 360,000; AID 588492;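 active means compounds giving at least 50% protection of heart cells from peroxide-induced death in the single-dose screen, raw or plate-pattern-corrected value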
SENP1 FRET inh = blocks the human SENP1 SUMO protease catalytic domain | Q9P0U3 | recombinant SENP1 catalytic domain, CyPet-SUMO1-YPet FRET cleavage | inhibition, % at 10 µM | hit rate 0.21% among 360,000;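 active means inhibition at least 30% at 10 µM, raw YFP signal under a set limit, fluorescence ratio 0.5 to 1.5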
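Material: hSENP1 catalytic domain, recombinant; medium: Tris pH 8 with BME, BSA, NP40 and catalase; compound: single concentration of 10 µM compound, 0.5% DMSO final; technique: FRET read of cyan and yellow fluorescence; timing: 50 min enzyme reaction, room temperature, light-protected; reagent: SFCypet-SUMO1-SFYpet substrate at 25 nM; control set: no-enzyme low, enzyme-DMSO high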
iPSC survival up = hiPSC single-cell survival enhancement. hit rate 0.044% among 360,000. AID 602274. ATPlite luminescence; 100% = ROCK inhibitor wells, 0% = DMSO. survival enhancement, % at 20 µM; in the data active means survival enhancement above about 18%;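 further: cells exposed to compounds for 16 hours before the ATP read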
A number is an active result; n = inactive; x = no result shown.

SMILES	Arrestin-AP2 inh	NR3A LBD binder	FAS TE block	H9c2 protect	SENP1 FRET inh	iPSC survival up
CCN(CC)S(=O)(=O)c1cccc(NC(=O)Nc2cccc(C(F)(F)F)c2)c1	n	31	n	n	n	n
CCOC(=O)C1=C(COC(=O)/C=C/c2ccc(F)cc2)NC(=O)NC1C (stereo not drawn)	x	x	n	45	n	n
CC(C)(C)c1ccc(NC(=O)Nc2ccc(F)cc2)cc1	n	14	n	n	n	n
S=C(Cc1ccccc1)N1CCOCC1	n	n	n	n	n	n
CN(C)c1ccc(N/C=C/C(=O)c2ccc(F)cc2)cc1	n	n	n	n	67	n
C(=N\Nc1nc2ccccc2[nH]1)/c1ccccn1	n	n	n	n	n	n
CC(=O)N1CC2(CC(c3ccccc3C(F)(F)F)=NO2)CN1c1ccc(Cl)cc1 (stereo not drawn)	x	x	n	n	n	n

Screens as filed in PubChem.
